Assay results collected from several papers.
Each line is one published result; the experiments were not run side by side.
Target: Mitogen-activated protein kinase 12 (MAPK12, Homo sapiens, UniProt P53778)
Sequence (P53778 1-367, as in one of the studies): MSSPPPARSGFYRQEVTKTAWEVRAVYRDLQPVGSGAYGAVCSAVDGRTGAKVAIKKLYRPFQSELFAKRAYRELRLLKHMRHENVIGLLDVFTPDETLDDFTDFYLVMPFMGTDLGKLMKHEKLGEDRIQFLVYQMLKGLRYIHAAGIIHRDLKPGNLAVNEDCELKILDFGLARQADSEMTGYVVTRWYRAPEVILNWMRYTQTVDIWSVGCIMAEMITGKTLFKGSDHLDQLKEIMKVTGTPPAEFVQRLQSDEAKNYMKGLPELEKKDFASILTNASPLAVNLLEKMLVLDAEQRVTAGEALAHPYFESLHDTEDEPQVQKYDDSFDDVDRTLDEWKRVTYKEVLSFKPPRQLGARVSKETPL

Structure (SMILES) | test | setting | remaining binding
F[C@@H]1CCN(c2nccc(-c3cnn4ncccc34)n2)C1 | binding | 1 µM | 100%
CN(c1ccnc(CNc2nc(Nc3ccc4c(c3)CC(=O)N4)ncc2C(F)(F)F)n1)S(C)(=O)=O | cell-free assay, competition with immobilised ligand | 1 µM | 58%
COc1ccnn2ncc(-c3ccnc(N(C)C)n3)c12 | binding | 1 µM | 100%
O=C(c1ccc(Nc2nccc(-c3cc4ccccc4s3)n2)cc1)N1CCC(N2CCCC2)CC1 | binding, competition with immobilised ligand | 1 µM | 88%
CNC(=O)[C@@H]1CC[C@@H](n2c(-c3ccc4cnccc4c3)nc3ccc(C(=O)NCc4cccc(C(N)=O)c4)cc32)C1 | binding, competition with immobilised ligand | 1 µM | 100%
Cc1c[nH]c2nccc(Oc3c(F)cc(Nc4cc(Cl)nc(N)n4)cc3F)c12 | cell-free assay, competition with immobilised ligand | 0.1 µM | 100%
O=C(Nc1c[nH]nc1C(=O)NC1CCNCC1)c1cc(F)cc(F)c1 | binding, competition with immobilised ligand | 1 µM | 100%
O=C(c1ccc(Nc2ncc(Cl)c(-c3cc4ccccc4s3)n2)cc1)N1CCC(N2CCCC2)CC1 | binding, competition with immobilised ligand | 1 µM | 86%
CNC(=O)Nc1ccc2c(c1)[C@@]1(CC2)OC(=O)N(CC(=O)N(Cc2ccc(F)cc2)[C@@H](C)C(F)(F)F)C1=O | cell-free assay, competition with immobilised ligand | 1 µM | 96%
c1cnn2ncc(-c3ccnc(N4CCC45COC5)n3)c2c1 | binding | 1 µM | 65%
O=C(Nc1cnc(Oc2ccc(F)cc2)nc1)N1CCc2ncccc2[C@@H]1c1ccc(F)cc1 | cell-free assay, competition with immobilised ligand | 1 µM | 96%
C[C@@H](c1ccc(-n2cnc3c(N)ncnc32)cc1)N1CCc2nn(C)c(Cc3ccccc3)c2C1=O | binding, competition with immobilised ligand | 0.1 µM | 90%
CN(C)c1ncc(F)c(-c2cnn3ncccc23)n1 | binding | 1 µM | 100%
C[C@@H]1CN(c2cc(-c3n[nH]c4ccc(OC5(C)CC5)cc34)ncn2)C[C@H](C)O1 | cell-free assay, competition with immobilised ligand | 0.1 µM | 96%
Cc1cnc(Nc2ccc(C(=O)N3CCC(N4CCCC4)CC3)cc2)nc1-c1cc2ccccc2s1 | binding, competition with immobilised ligand | 1 µM | 81%
C[C@H]1CCN(c2nccc(-c3cnn4ncccc34)n2)C1 | binding | 1 µM | 37%
COc1cnc(Nc2cccc(S(N)(=O)=O)c2)nc1N1CCN(c2ccccc2)C(=O)C1 | binding, competition with immobilised ligand | 1 µM | 100%
c1cncc(-c2cccc(Nc3nccc(NC4CCCCC4)n3)c2)c1 | binding, competition with immobilised ligand | 10 µM | 84%
CC1=C(C#N)C(c2ccc3c(c2)c(NC(=O)c2ccccc2C)nn3C)C(C#N)=C(C)N1 | cell-free assay, competition with immobilised ligand | 1 µM | 68%
CN(c1nccc(-c2cnn3ncccc23)n1)C1CC1 | binding | 1 µM | 100%
